Assay outcomes (PubChem)
Compounds with a hit are over-represented: about 2.7% of the library has one in this group of screens.
SIRT5 block = sirtuin-5 (human) deacylase inhibition. Q9NXA8. Purified SirT5, succinyl-peptide AMC, trypsin-coupled fluorescence. inhibition, % at 15 µM. actives 1.1% (n = 330,000). AID 652115; in the data active means inhibition above about 15%
Target sequence (Q9NXA8 whole entry, looked up): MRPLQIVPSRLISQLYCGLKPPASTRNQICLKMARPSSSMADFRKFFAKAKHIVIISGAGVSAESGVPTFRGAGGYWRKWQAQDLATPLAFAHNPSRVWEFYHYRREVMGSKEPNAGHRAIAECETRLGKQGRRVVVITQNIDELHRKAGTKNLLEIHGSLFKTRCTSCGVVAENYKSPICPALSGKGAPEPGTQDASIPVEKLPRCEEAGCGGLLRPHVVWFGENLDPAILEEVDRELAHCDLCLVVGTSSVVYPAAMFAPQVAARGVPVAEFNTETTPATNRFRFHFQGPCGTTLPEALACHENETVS
S100A4 MyoIIA = S100A4-myosin IIA interaction inhibition. S100A4/TAMRA-MyoIIA peptide fluorescence polarization. inhibition, % at 10.7 µM. actives 0.14% (n = 360,000). AID 652163;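 active means mean inhibition of at least 70% across replicates, with every replicate also reaching that level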
Target sequence (P26447 whole entry, looked up): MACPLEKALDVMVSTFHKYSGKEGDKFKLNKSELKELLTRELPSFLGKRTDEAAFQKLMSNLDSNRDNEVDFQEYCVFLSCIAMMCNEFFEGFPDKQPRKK
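Test system: S100A4 monomer protein. Medium: HEPES buffer with Ca2+, pH 7.2. Reagent: fluorescent myosin IIA peptide, 5 nM. Compound dosing: single-point compound testing. Timing: 5 min between mix addition and reading. Benchmarks: DMSO neutral and TFP positive wells.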
CaV13 ICDI inh = Primary screen for inhibitors of IQ motif and Ca2+-dependent inactivation inhibitor domain binding in CACNA1D, Förster resonance energy transfer in living cells, …; inhibition, % at 12.3 µM; actives 0.098% (n = 340,000); HEK cells, CFP/YFP FRET ICDI-IQ, plate reader, 10 min; percent FRET-ratio fall versus neutral wells;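 active means mean replicate inhibition of at least 30% and at least 1% of replicates passing that level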;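 further: 0% = median of the neutral control wells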
DENV2 CPE = DENV2-induced cell death inhibition. DENV2-infected cells, cytopathic effect rescue, plate reader. actives 1.7% (n = 350,000). AID 651640. CPE inhibition, % at 9.99 µM; in the data active means CPE inhibition above about 20%, passing the limit was not always enough; tested in BHK-21 cells;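 further: 0% = median of neutral control wells and 100% = median of positive control wells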
AF4-AF9 inh = inhibitors of human MLL-AF4/AF9 interaction; P42568; AlphaScreen, biotin-AF4 peptide binding to FLAG-AF9; inhibition, % at 10 µM; actives 0.47% (n = 350,000); AID 651704;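 active means every replicate reaching a set inhibition limit, whatever the replicate mean, cut at about 25% in these data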;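 further: 0% = plate neutral control median and 100% = total signal loss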
* marks the source's active call; other numbers are inactive results; nt = no result shown.

SMILES	SIRT5 block	S100A4 MyoIIA	CaV13 ICDI inh	DENV2 CPE	AF4-AF9 inh
O=C(CNC(=O)c1ccc(Cl)cc1Cl)OCc1cn2cc(Br)ccc2n1	1	74*	-6	-7	-2
CCCC(=O)Nc1ccc2c(c1)OC[C@@H](C)N(Cc1ccccn1)C[C@H](C)[C@@H](OC)CN(C)C2=O	-1	0	nt	64*	-14
CCn1ccnc1CN(C)C(=O)CC1C(=O)NCCN1Cc1c(F)cccc1Cl (configuration not stated)	19*	-1	-6	-4	-2
C[C@@H]1CN([C@@H](C)CO)C(=O)c2cc(-c3ccc(C(=O)N(C)C)cc3)cnc2O[C@@H]1CN(C)C(=O)CN(C)C	-1	-1	nt	-2	-9
O=S(=O)(c1cccs1)N1CCCCN2[C@H](C1)[C@H](c1ccc(-c3ccccc3)cc1)[C@@H]2CO	5	-7	nt	-4	-7
Cc1ccc(S(=O)(=O)Nc2ccc3c(c2)C(=O)N([C@H](C)CO)C[C@H](C)[C@H](CN(C)C(=O)CCC(F)(F)F)OCCCC[C@H](C)O3)cc1	13	-1	nt	-2	0
COc1ccc(CNC(=O)[C@H](C)N2C(=O)N3CCc4c([nH]c5ccc(OC)cc45)[C@@]3(C)C2=O)cc1	-1	-3	nt	5	-1
COCC(=O)Nc1ccc2c(c1)[C@H]1C[C@H](CC(=O)NCc3ccccc3)O[C@@H](CO)[C@H]1O2	3	-13	nt	21*	-3
CC1CCC(CN2CCN=C2Nc2ccccc2)CC1 (configuration not stated)	nt	13	-8	40*	5
O=c1ccn(Cc2ccccc2)c2ccccc12	36*	-21	-9	-1	0
C[C@H]1CN([C@@H](C)CO)S(=O)(=O)c2ccc(/C=C/c3ccccc3)cc2O[C@@H]1CN(C)C(=O)C1CC1	9	-11	nt	6	9
COCCNC(=O)C[C@@H]1C[C@H]2c3cc(NC(=O)C4CCOCC4)ccc3O[C@H]2[C@H](CO)O1	1	3	nt	24*	0
OC[C@@H]1[C@H](c2ccc(-c3ccc(F)cc3)cc2)[C@@H]2CN(Cc3ccccn3)CCCCN12	-5	-16	nt	-8	-17
O=C1NC(=O)/C(=C/c2cc3c(cc2Br)OCO3)S1	5	0	-19	22*	-4
C[C@H]1CN([C@@H](C)CO)C(=O)c2cc(NC(=O)Cc3cn(C)c4ccccc34)ccc2O[C@H]1CN(C)C(=O)Nc1ccc2c(c1)OCO2	1	-3	nt	28*	5
Cc1ccc(S(=O)(=O)NC(=O)C2(C)CCN2C(=O)c2ccc(C(F)(F)F)nc2C)cc1 (configuration not stated)	-2	-4	-12	51*	-3
N#C[C@@H]1[C@H](c2ccccc2)[C@H](CO)N1C(=O)Cc1ccccn1	1	0	nt	-5	-4
CNC[C@@H]1Oc2ccc(NS(=O)(=O)c3ccc(F)cc3)cc2C(=O)N([C@H](C)CO)C[C@@H]1C	-6	4	nt	53*	-1
CCCCCC(=O)Nc1nc(C)c(-c2csc(Nc3cc(Cl)ccc3OC)n2)s1	24*	-6	-10	-3	3
CNC[C@@H]1Oc2ccc(NS(=O)(=O)c3ccc(Cl)cc3)cc2CC(=O)N([C@H](C)CO)C[C@@H]1C	-2	-1	nt	-4	1
CN1c2ccc(-c3ccccc3F)cc2[C@@H]2[C@@H](CCN2S(=O)(=O)c2ccc(F)cc2)[C@H]1CO	5	4	nt	20	nt
N#CC1(NC(=O)CSc2nc3ccccc3o2)CCCCC1	-5	2	-6	-8	-3
Cc1noc(C)c1NC(=O)Nc1ccc2c(c1)C(=O)N([C@@H](C)CO)C[C@H](C)[C@@H](CN(C)C(=O)NC1CCCCC1)OCCCC[C@H](C)O2	2	0	nt	21*	0
COc1ccc(C(CNC(=O)c2cccc(S(=O)(=O)N3CCCCC3)c2)N2CCCC2)cc1 (configuration not stated)	24*	4	-3	17	5
